According to paper PMC3254186 (Frontiers in Pharmacology, 2011):

Experiments:
Type in all cases: cell-based
Kir1.1 = assay: Whole-cell patch clamp, Kir1.1; conditions: 20 μM, n = 5
Kir1.1 (S44D) = molecular target: T1, Kir1.1 (S44D) (Rattus norvegicus, UniProt P35560, S44D); assay: Tl+ flux assay, tetracycline-inducible Kir1.1-S44D T-REx-HEK-293 cells; conditions: IC50 Kir1.1, Tl+ flux, mean ± SEM (n = 3)
T1 sequence (P35560 1-391 S44D): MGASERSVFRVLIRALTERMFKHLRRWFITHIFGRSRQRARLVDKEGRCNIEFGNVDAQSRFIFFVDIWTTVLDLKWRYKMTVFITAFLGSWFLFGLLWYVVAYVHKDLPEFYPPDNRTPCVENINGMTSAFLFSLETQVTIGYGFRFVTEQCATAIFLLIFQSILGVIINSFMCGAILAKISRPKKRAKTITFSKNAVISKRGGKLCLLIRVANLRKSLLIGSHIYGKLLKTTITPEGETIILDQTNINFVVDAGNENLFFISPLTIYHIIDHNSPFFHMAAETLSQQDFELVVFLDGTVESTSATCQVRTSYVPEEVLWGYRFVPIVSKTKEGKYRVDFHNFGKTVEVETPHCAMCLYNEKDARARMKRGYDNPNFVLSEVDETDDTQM
Outline: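 Monoclonal C1 T-REx-HEK-293 Kir1.1-S44D cells were grown in DMEM with 10% FBS, penicillin/streptomycin, 5 μg/mL blasticidin S and 250 μg/mL hygromycin. Channel expression was induced overnight with tetracycline. Cells were loaded with FluoZin-2 and pre-treated with test compound from 1:3 serial dilutions. Extracellular Tl+ was then added and fluorescence imaged kinetically at 20–23°C. CRC, mean ± SEM, n = 3.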

Kir3.1/3.2 = molecular target: T2, Kir3.1/3.2 (Homo sapiens, UniProt P48051+P48549); assay: Two-electrode voltage clamp in Xenopus oocytes, Kir3.1/3.2
T2 sequence (P48549 1-501): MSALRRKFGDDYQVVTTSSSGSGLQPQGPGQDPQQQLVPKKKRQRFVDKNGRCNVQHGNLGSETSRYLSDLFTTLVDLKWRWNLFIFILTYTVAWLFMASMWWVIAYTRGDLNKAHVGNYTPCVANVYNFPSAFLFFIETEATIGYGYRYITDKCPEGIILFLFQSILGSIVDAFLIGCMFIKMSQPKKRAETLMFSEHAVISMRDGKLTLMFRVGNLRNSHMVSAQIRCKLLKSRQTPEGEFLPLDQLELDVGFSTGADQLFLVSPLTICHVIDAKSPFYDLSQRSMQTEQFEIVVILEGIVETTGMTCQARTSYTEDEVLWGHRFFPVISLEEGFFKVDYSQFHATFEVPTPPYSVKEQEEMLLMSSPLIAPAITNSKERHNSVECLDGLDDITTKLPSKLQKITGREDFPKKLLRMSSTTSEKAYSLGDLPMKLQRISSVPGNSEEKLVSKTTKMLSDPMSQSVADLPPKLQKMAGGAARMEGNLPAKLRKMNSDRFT
T2 sequence (P48051 1-423): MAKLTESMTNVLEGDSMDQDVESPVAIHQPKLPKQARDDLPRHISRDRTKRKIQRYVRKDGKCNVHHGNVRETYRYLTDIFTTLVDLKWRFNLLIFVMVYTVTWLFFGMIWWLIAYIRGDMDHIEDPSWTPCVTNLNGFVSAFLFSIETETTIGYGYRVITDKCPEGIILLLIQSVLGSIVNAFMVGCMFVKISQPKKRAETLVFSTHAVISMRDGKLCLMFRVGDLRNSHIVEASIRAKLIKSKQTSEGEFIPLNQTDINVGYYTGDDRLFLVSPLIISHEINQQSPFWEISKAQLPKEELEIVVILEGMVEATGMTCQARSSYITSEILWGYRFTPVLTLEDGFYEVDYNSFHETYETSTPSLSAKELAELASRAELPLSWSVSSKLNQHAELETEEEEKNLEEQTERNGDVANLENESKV
Outline: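 Xenopus oocytes were injected with Kir3.1/3.2 or Kir3.1/3.4 cRNA and voltage-clamped with two electrodes at 20–23°C, with current at −80 mV followed over time. The bath was switched from K+-free to 90 mM K+ to activate the channel. Test compound in 90K was applied continuously at graded concentrations, then 2 mM Ba2+ was added. A final 0K switch measured leak. Time constant derived (n = 6 at 25 μM). Percent inhibition n = 4–6.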

Kir7.1 = molecular target: T3, Kir7.1 (Homo sapiens, UniProt O60928); assay: Two-electrode voltage clamp in Xenopus oocytes, Kir7.1
T3 sequence (O60928 1-360): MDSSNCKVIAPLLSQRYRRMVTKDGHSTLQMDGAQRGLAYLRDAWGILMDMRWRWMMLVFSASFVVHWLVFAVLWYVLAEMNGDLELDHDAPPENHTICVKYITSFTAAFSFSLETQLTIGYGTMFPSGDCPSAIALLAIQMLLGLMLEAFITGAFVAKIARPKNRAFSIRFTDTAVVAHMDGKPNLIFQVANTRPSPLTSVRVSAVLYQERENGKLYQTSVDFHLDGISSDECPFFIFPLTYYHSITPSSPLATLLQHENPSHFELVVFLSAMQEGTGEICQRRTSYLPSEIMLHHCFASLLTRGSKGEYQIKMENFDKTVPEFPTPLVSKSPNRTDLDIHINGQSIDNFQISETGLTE
Outline: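 Stage V–VI Xenopus oocytes were defolliculated with 1 mg/mL collagenase and injected with 0.5–10 ng cRNA. They were kept at 16°C in modified L-15 for 24–72 h. Two-electrode voltage clamp at 20–23°C: held at −75 mV and stepped to −120 mV for 200 ms every 5 s, with current at −120 mV tracked over time. Test compound (50 μM) was perfused, then 2 mM Ba2+. Time constant of inhibition derived.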

`Cc1ccc(OCC(O)Cn2c(=N)n(Cc3ccccc3)c3ccccc32)cc1` (stereo not shown) [Compound 1, 1-(3-benzyl-2-imino-2,3-dihydro-1H-benzo[d]imidazol-1-yl)-3-(p-tolyloxy)propan-2-ol] was tested, and the “inhibition of Kir1.1” value (Kir1.1) was 49.5 ± 0.03%, the IC50 (Kir1.1 (S44D)) was 10.8 ± 3.8 µM and the IC50 (Kir3.1/3.2) was about 10 µM. The “time constant (τ) for inhibition of Kir3.1/3.2 currents” value (Kir3.1/3.2; TEVC oocytes, 25 μM, mean ± SEM, n = 6) was 28 ± 4 s, the inhibition at 10 µM (Kir3.1/3.2; read-out: inhibition of GIRK current (Kir3.1/3.2)) was about 50% and the “time constant of Kir7.1 inhibition” value (Kir7.1; TEVC oocytes, 50 μM, n = 8) was 38 ± 6 s. The inhibition at 50 µM (Kir7.1; read-out: inhibition of Kir7.1) was 66 ± 6%.
